In ChEMBL document CHEMBL2021818, “Novel desosamine-modified 14- and 15-membered macrolides without antibacterial activity” (2012):
Converted amounts (≈) assume the structure as drawn.

Tests used:
Format in all cases: functional
Moraxella catarrhalis = experiment: Antibacterial activity against Moraxella catarrhalis ATCC 23246 after 24 hrs at 37 degC by CLSI protocol based microdilution method; details: ATCC 23246, 24 h
Procedure, shortened: (§1)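 Macrolide-susceptible strains, broth microdilution MIC per CLSI. Media: Mueller–Hinton broth (MHB) for S. aureus and M. catarrhalis, MHB plus 5% horse serum for streptococci, Haemophilus test medium for H. influenzae. Compounds dissolved in DMF (5 mg/mL stock) and serially twofold diluted in medium over 64 to 0.125 µg/mL. MIC read after 24 h incubation at 37 °C.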

Streptococcus pyogenes = experiment: Antibacterial activity against Streptococcus pyogenes ATCC 700294 after 24 hrs at 37 degC by CLSI protocol based microdilution method; details: ATCC 700294, 24 h; procedure, shortened: as §1
Streptococcus pneumoniae = experiment: Antibacterial activity against Streptococcus pneumoniae ATCC […] after 24 hrs at 37 degC by CLSI protocol based microdilution method; procedure, shortened: as §1
Haemophilus influenzae = experiment: Antibacterial activity against Haemophilus influenzae ATCC 49247 after 24 hrs at 37 degC by CLSI protocol based microdilution method; details: ATCC 49247, 24 h; procedure, shortened: as §1
Staphylococcus aureus = experiment: Antibacterial activity against Staphylococcus aureus ATCC 13709 after 24 hrs at 37 degC by CLSI protocol based microdilution method; details: ATCC 13709, 24 h; procedure, shortened: as §1

MIC (Moraxella catarrhalis) [mg/L]	MIC (Streptococcus pyogenes) [mg/L]	MIC (Streptococcus pneumoniae) [mg/L]	MIC (Haemophilus influenzae) [mg/L]	MIC (Staphylococcus aureus) [mg/L]	Compound
16 (≈ 21.4 µM)	64 (≈ 85.5 µM)	32 (≈ 42.7 µM)	> 64	> 64	CC[C@H]1OC(=O)[C@H](C)[C@@H](O[C@H]2C[C@@](C)(OC)[C@@H](O)[C@H](C)O2)[C@H](C)[C@@H](O[C@@H]2O[C@H](C)C[C@H](NC)[C@H]2O)[C@](C)(OC)C[C@@H](C)C(=O)N[C@H](C)[C@@H](O)[C@]1(C)O
2 (≈ 2.73 µM)	< 0.25	< 0.25	> 64	4 (≈ 5.45 µM)	CC[C@H]1OC(=O)[C@H](C)[C@@H](O[C@H]2C[C@@](C)(OC)[C@@H](O)[C@H](C)O2)[C@H](C)[C@@H](O[C@@H]2O[C@H](C)C[C@H](NC)[C@H]2O)[C@](C)(OC)C[C@@H](C)C(=O)[C@H](C)[C@@H](O)[C@]1(C)O
2 (≈ 2.72 µM)	2 (≈ 2.72 µM)	2 (≈ 2.72 µM)	> 64	16 (≈ 21.8 µM)	CC[C@H]1OC(=O)[C@H](C)[C@@H](O[C@H]2C[C@@](C)(OC)[C@@H](O)[C@H](C)O2)[C@H](C)[C@@H](O[C@@H]2O[C@H](C)C[C@H](NC)[C@H]2O)[C@](C)(O)C[C@@H](C)CN(C)[C@H](C)[C@@H](O)[C@]1(C)O
> 64	> 64	> 64	> 64	> 64	CC[C@H]1OC(=O)[C@H](C)[C@@H](O[C@H]2C[C@@](C)(OC)[C@@H](O)[C@H](C)O2)[C@H](C)[C@@H](O[C@@H]2O[C@H](C)C[C@H](N)[C@H]2O)[C@](C)(OC)C[C@@H](C)C(=O)N[C@H](C)[C@@H](O)[C@]1(C)O
16 (≈ 22.2 µM)	2 (≈ 2.78 µM)	2 (≈ 2.78 µM)	> 64	> 64	CC[C@H]1OC(=O)[C@H](C)[C@@H](O[C@H]2C[C@@](C)(OC)[C@@H](O)[C@H](C)O2)[C@H](C)[C@@H](O[C@@H]2O[C@H](C)C[C@H](N)[C@H]2O)[C@](C)(OC)C[C@@H](C)C(=O)[C@H](C)[C@@H](O)[C@]1(C)O
8 (≈ 11.1 µM)	32 (≈ 44.4 µM)	4 (≈ 5.55 µM)	64 (≈ 88.8 µM)	> 64	CC[C@H]1OC(=O)[C@H](C)[C@@H](O[C@H]2C[C@@](C)(OC)[C@@H](O)[C@H](C)O2)[C@H](C)[C@@H](O[C@@H]2O[C@H](C)C[C@H](N)[C@H]2O)[C@](C)(O)C[C@@H](C)CN(C)[C@H](C)[C@@H](O)[C@]1(C)O
> 64	> 64	> 64	> 64	> 64	CC[C@H]1OC(=O)[C@H](C)[C@@H](O[C@H]2C[C@@](C)(OC)[C@@H](O)[C@H](C)O2)[C@H](C)[C@@H](O[C@@H]2O[C@H](C)C[C@@H]3NC(=O)O[C@@H]23)[C@](C)(OC)C[C@@H](C)C(=O)N[C@H](C)[C@@H](O)[C@]1(C)O
> 64	> 64	> 64	> 64	> 64	CC[C@H]1OC(=O)[C@H](C)[C@@H](O[C@H]2C[C@@](C)(OC)[C@@H](O)[C@H](C)O2)[C@H](C)[C@@H](O[C@@H]2O[C@H](C)C[C@@H]3NC(=O)O[C@@H]23)[C@](C)(OC)C[C@@H](C)C(=O)[C@H](C)[C@@H](O)[C@]1(C)O
> 64	> 64	> 64	> 64	> 64	CC[C@H]1OC(=O)[C@H](C)[C@@H](O[C@H]2C[C@@](C)(OC)[C@@H](O)[C@H](C)O2)[C@H](C)[C@@H](O[C@@H]2O[C@H](C)C[C@@H]3NC(=O)O[C@@H]23)[C@](C)(O)C[C@@H](C)CN(C)[C@H](C)[C@@H](O)[C@]1(C)O
> 64	> 64	> 64	> 64	> 64	CC[C@H]1OC(=O)[C@H](C)[C@@H](O[C@H]2C[C@@](C)(OC)[C@@H](O)[C@H](C)O2)[C@H](C)[C@@H](O[C@@H]2O[C@H](C)C[C@H]3[C@H]2OC(=O)N3C)[C@](C)(OC)C[C@@H](C)C(=O)N[C@H](C)[C@@H](O)[C@]1(C)O
> 64	> 64	> 64	> 64	> 64	CC[C@H]1OC(=O)[C@H](C)[C@@H](O[C@H]2C[C@@](C)(OC)[C@@H](O)[C@H](C)O2)[C@H](C)[C@@H](O[C@@H]2O[C@H](C)C[C@H]3[C@H]2OC(=O)N3C)[C@](C)(OC)C[C@@H](C)C(=O)[C@H](C)[C@@H](O)[C@]1(C)O
> 64	> 64	> 64	> 64	> 64	CC[C@H]1OC(=O)[C@H](C)[C@@H](O[C@H]2C[C@@](C)(OC)[C@@H](O)[C@H](C)O2)[C@H](C)[C@@H](O[C@@H]2O[C@H](C)C[C@H]3[C@H]2OC(=O)N3C)[C@](C)(O)C[C@@H](C)CN(C)[C@H](C)[C@@H](O)[C@]1(C)O
> 64	> 64	> 64	> 64	> 64	CC[C@H]1OC(=O)[C@H](C)[C@@H](O[C@H]2C[C@@](C)(OC)[C@@H](O)[C@H](C)O2)[C@H](C)[C@@H](O[C@@H]2O[C@H](C)C[C@H]3[C@H]2OC(=O)N3CC)[C@](C)(OC)C[C@@H](C)C(=O)N[C@H](C)[C@@H](O)[C@]1(C)O
> 64	> 64	> 64	> 64	> 64	CCCN1C(=O)O[C@H]2[C@H](O[C@@H]3[C@@H](C)[C@H](O[C@H]4C[C@@](C)(OC)[C@@H](O)[C@H](C)O4)[C@@H](C)C(=O)O[C@H](CC)[C@@](C)(O)[C@H](O)[C@@H](C)NC(=O)[C@H](C)C[C@@]3(C)OC)O[C@H](C)C[C@@H]21
> 64	> 64	> 64	> 64	> 64	CC[C@H]1OC(=O)[C@H](C)[C@@H](O[C@H]2C[C@@](C)(OC)[C@@H](O)[C@H](C)O2)[C@H](C)[C@@H](O[C@@H]2O[C@H](C)C[C@H]3[C@H]2OC(=O)N3CC)[C@](C)(OC)C[C@@H](C)C(=O)[C@H](C)[C@@H](O)[C@]1(C)O
> 64	> 64	> 64	> 64	> 64	CCCN1C(=O)O[C@H]2[C@H](O[C@@H]3[C@@H](C)[C@H](O[C@H]4C[C@@](C)(OC)[C@@H](O)[C@H](C)O4)[C@@H](C)C(=O)O[C@H](CC)[C@@](C)(O)[C@H](O)[C@@H](C)C(=O)[C@H](C)C[C@@]3(C)OC)O[C@H](C)C[C@@H]21
> 64	> 64	> 64	> 64	> 64	CC[C@H]1OC(=O)[C@H](C)[C@@H](O[C@H]2C[C@@](C)(OC)[C@@H](O)[C@H](C)O2)[C@H](C)[C@@H](O[C@@H]2O[C@H](C)C[C@H]3[C@H]2OC(=O)N3Cc2ccccc2)[C@](C)(OC)C[C@@H](C)C(=O)[C@H](C)[C@@H](O)[C@]1(C)O
> 64	> 64	> 64	> 64	> 64	CC[C@H]1OC(=O)[C@H](C)[C@@H](O[C@H]2C[C@@](C)(OC)[C@@H](O)[C@H](C)O2)[C@H](C)[C@@H](O[C@@H]2O[C@H](C)C[C@H]3[C@H]2OC(=O)N3CC)[C@](C)(O)C[C@@H](C)CN(C)[C@H](C)[C@@H](O)[C@]1(C)O
> 64	> 64	> 64	> 64	> 64	CCCN1C(=O)O[C@H]2[C@H](O[C@@H]3[C@@H](C)[C@H](O[C@H]4C[C@@](C)(OC)[C@@H](O)[C@H](C)O4)[C@@H](C)C(=O)O[C@H](CC)[C@@](C)(O)[C@H](O)[C@@H](C)N(C)C[C@H](C)C[C@@]3(C)O)O[C@H](C)C[C@@H]21
> 64	> 64	> 64	> 64	> 64	CCCCCCN1C(=O)O[C@H]2[C@H](O[C@@H]3[C@@H](C)[C@H](O[C@H]4C[C@@](C)(OC)[C@@H](O)[C@H](C)O4)[C@@H](C)C(=O)O[C@H](CC)[C@@](C)(O)[C@H](O)[C@@H](C)N(C)C[C@H](C)C[C@@]3(C)O)O[C@H](C)C[C@@H]21
> 64	> 64	> 64	> 64	> 64	C=CCN1C(=O)O[C@H]2[C@H](O[C@@H]3[C@@H](C)[C@H](O[C@H]4C[C@@](C)(OC)[C@@H](O)[C@H](C)O4)[C@@H](C)C(=O)O[C@H](CC)[C@@](C)(O)[C@H](O)[C@@H](C)N(C)C[C@H](C)C[C@@]3(C)O)O[C@H](C)C[C@@H]21
0.5 (≈ 0.655 µM)	4 (≈ 5.24 µM)	1 (≈ 1.31 µM)	16 (≈ 21 µM)	32 (≈ 41.9 µM)	CC[C@H]1OC(=O)[C@H](C)[C@@H](O[C@H]2C[C@@](C)(OC)[C@@H](O)[C@H](C)O2)[C@H](C)[C@@H](O[C@@H]2O[C@H](C)C[C@H](N(C)C)[C@H]2O)[C@](C)(OC)C[C@@H](C)C(=O)N[C@H](C)[C@@H](O)[C@]1(C)O

Compound	MIC (Moraxella catarrhalis) [mg/L]	MIC (Streptococcus pyogenes) [mg/L]	MIC (Streptococcus pneumoniae) [mg/L]	MIC (Haemophilus influenzae) [mg/L]	MIC (Staphylococcus aureus) [mg/L]
CC[C@H]1OC(=O)[C@H](C)[C@@H](O[C@H]2C[C@@](C)(OC)[C@@H](O)[C@H](C)O2)[C@H](C)[C@@H](O[C@@H]2O[C@H](C)C[C@H](N(C)C)[C@H]2O)[C@](C)(O)C[C@@H](C)CN(C)[C@H](C)[C@@H](O)[C@]1(C)O [AZITHROMYCIN]	< 0.125	< 0.125	< 0.125	2 (≈ 2.67 µM)	1 (≈ 1.34 µM)
